# Data: ChEMBL document CHEMBL1125112, “Antitumor imidazotetrazines. 20. Preparation of the 8-acid derivative of mitozolomide and its utility in the preparation of active antitumor agents” (1990)
# Legend:
# TLX-5 [1] = test: (§1) In vivo antitumor activity against the TLX5 lymphoma cell line in mouse species CBA/CA after intraperitoneal administration (inoculum cells-2x10E5,sc) at the dose of 160 mg/kg; type: functional
# Procedure, shortened: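 CBA/CA mice were implanted sc with 2 × 10^5 TLX5 lymphoma cells. Compound was given ip on day 3 in 10% Me2SO in arachis oil, over 60 days, in groups of 5. T/C% = mean death day of treated/mean death day of controls. Survivors to day 60 were counted.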
# TLX-5 [2] = test: In vivo antitumor activity against the TLX5 lymphoma cell line in mouse species CBA/CA after intraperitoneal administration (inoculum cells-2x10E5,sc) at the dose of 20 mg/kg; type: functional
# Procedure, shortened: (§2)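 CBA/CA mice were inoculated with 2 × 10^5 TLX5 lymphoma cells. Drug given intraperitoneally in 10% Me2SO in arachis oil, 5 mice per dose, and the experiment lasted 60 days. Survivors at 60 days were recorded. T/C % = mean death day of treated animals / mean death day of control animals.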
# TLX-5 [3] = test: In vivo antitumor activity against the TLX5 lymphoma cell line in mouse species CBA/CA after intraperitoneal administration (inoculum cells-2x10E5,sc) at the dose of 40 mg/kg; type: functional; procedure, shortened: as §2
# TLX-5 [4] = test: In vivo antitumor activity against the TLX5 lymphoma cell line in mouse species CBA/CA after intraperitoneal administration (inoculum cells-2x10E5,sc) at the dose of 320 mg/kg on 5th day; type: functional
# TLX-5 [5] = test: In vivo antitumor activity against the TLX5 lymphoma cell line in mouse species CBA/CA after intraperitoneal administration (inoculum cells-2x10E5,sc) at the dose of 20 mg/kg on 5th day; type: functional
# TLX-5 [6] = test: In vivo antitumor activity against the TLX5 lymphoma cell line in mouse species CBA/CA after intraperitoneal administration (inoculum cells-2x10E5,sc) at the dose of 80 mg/kg on 5th day; type: functional
# TLX-5 [7] = test: In vivo antitumor activity against the TLX5 lymphoma cell line in mouse species CBA/CA after intraperitoneal administration (inoculum cells-2x10E5,sc) at the dose of 80 mg/kg; type: functional; procedure, shortened: as §2
# TLX-5 [8] = test: In vivo antitumor activity against the TLX5 lymphoma cell line in mouse species CBA/CA after intraperitoneal administration (inoculum cells-2x10E5,sc) at the dose of 40 mg/kg on 5th day; type: functional
# TLX-5 [9] = test: In vivo antitumor activity against the TLX5 lymphoma cell line in mouse species CBA/CA after intraperitoneal administration (inoculum cells-2x10E5,sc) at the dose of 10 mg/kg on 5th day; type: functional
# TLX-5 [10] = test: In vivo antitumor activity against the TLX5 lymphoma cell line in mouse species CBA/CA after intraperitoneal administration (inoculum cells-2x10E5,sc) at the dose of 5 mg/kg on 5th day; type: functional
# L1210 [11] = test: In vivo antitumor activity against the L1210 leukemia cell line in mouse species B6D2F1 after peroral administration (inoculum cells-10E5,ip) at the dose of 80 mg/kg on 10th day; type: functional; conditions: route oral
# Procedure, shortened: (§3)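 B6D2F1 mice were inoculated with 10^5 L1210 leukemia cells, ip or iv as the line states. Compound was given orally as a suspension in 1% (carboxymethyl)cellulose in water, dosed on day 1 or 3, over 28–39 days. T/C% = mean death day of treated/mean death day of controls. Survivors to the end were counted in groups of 7–8.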
# TLX-5 [12] = test: In vivo antitumor activity against the TLX5 lymphoma cell line in mouse species CBA/CA after intraperitoneal administration (inoculum cells-2x10E5,sc) at the dose of 320 mg/kg; type: functional; procedure, shortened: as §2
# TLX-5 [13] = test: In vivo antitumor activity against the TLX5 lymphoma cell line in mouse species CBA/CA after intraperitoneal administration (inoculum cells-2x10E5,sc) at the dose of 160 mg/kg on 5th day; type: functional
# TLX-5 [14] = test: In vivo antitumor activity against the TLX5 lymphoma cell line in mouse species CBA/CA after intraperitoneal administration (inoculum cells-2x10E5,sc) at the dose of 320 mg/kg on 3rd day
# TLX-5 [15] = test: as §1; type: functional; procedure, shortened: as §2; remark: listed apart in the source
# L1210 [16] = test: In vivo antitumor activity against the L1210 leukemia cell line in mouse species B6D2F1 after peroral administration (inoculum cells-10E5,iv) at the dose of 10 mg/kg; type: functional; conditions: route oral
# L1210 [17] = test: In vivo antitumor activity against the L1210 leukemia cell line in mouse species B6D2F1 after peroral administration (inoculum cells-10E5,iv) at the dose of 20 mg/kg on 7th day; type: functional; conditions: route oral; procedure, shortened: as §3
# L1210 [18] = test: In vivo antitumor activity against the L1210 leukemia cell line in mouse species B6D2F1 after peroral administration (inoculum cells-10E5,iv) at the dose of 40 mg/kg; type: functional; conditions: route oral
# L1210 [19] = test: In vivo antitumor activity against the L1210 leukemia cell line in mouse species B6D2F1 after peroral administration (inoculum cells-10E5,iv) at the dose of 20 mg/kg; type: functional; conditions: route oral
# L1210 [20] = test: In vivo antitumor activity against the L1210 leukemia cell line in mouse species B6D2F1 after peroral administration (inoculum cells-10E5,iv) at the dose of 10 mg/kg on 7th day; type: functional; conditions: route oral
# L1210 [21] = test: In vivo antitumor activity against the L1210 leukemia cell line in mouse species B6D2F1 after peroral administration (inoculum cells-10E5,iv) at the dose of 40 mg/kg on 7th day; type: functional; conditions: route oral; procedure, shortened: as §3
# TLX-5 [22] = test: In vivo antitumor activity against the TLX5 lymphoma cell line in mouse species CBA/CA after intraperitoneal administration (inoculum cells-2x10E5,sc) at the dose of 10 mg/kg; type: functional
# L1210 [23] = test: In vivo antitumor activity against the L1210 leukemia cell line in mouse species B6D2F1 after peroral administration (inoculum cells-10E5,iv) at the dose of 50 mg/kg on 7th day; type: functional; conditions: route oral; procedure, shortened: as §3
# L1210 [24] = test: In vivo antitumor activity against the L1210 leukemia cell line in mouse species B6D2F1 after peroral administration (inoculum cells-10E5,iv) at the dose of 200 mg/kg; type: functional; conditions: route oral
# L1210 [25] = test: In vivo antitumor activity against the L1210 leukemia cell line in mouse species B6D2F1 after peroral administration (inoculum cells-10E5,iv) at the dose of 100 mg/kg on 7th day; type: functional; conditions: route oral; procedure, shortened: as §3
# L1210 [26] = test: In vivo antitumor activity against the L1210 leukemia cell line in mouse species B6D2F1 after peroral administration (inoculum cells-10E5,iv) at the dose of 200 mg/kg on 10th day; type: functional; conditions: route oral; procedure, shortened: as §3
# L1210 [27] = test: In vivo antitumor activity against the L1210 leukemia cell line in mouse species B6D2F1 after peroral administration (inoculum cells-10E5,iv) at the dose of 100 mg/kg; type: functional; conditions: route oral
# L1210 [28] = test: In vivo antitumor activity against the L1210 leukemia cell line in mouse species B6D2F1 after peroral administration (inoculum cells-10E5,iv) at the dose of 50 mg/kg; type: functional; conditions: route oral
# L1210 [29] = test: In vivo antitumor activity against the L1210 leukemia cell line in mouse species B6D2F1 after peroral administration (inoculum cells-10E5,ip) at the dose of 10 mg/kg on 10th day; type: functional; conditions: route oral; procedure, shortened: as §3
Structure (SMILES),T/C (TLX-5 [2]) [%],T/C (TLX-5 [3]) [%],Survivors (TLX-5 [5]),Survivors (TLX-5 [6]),T/C (TLX-5 [7]) [%],Survivors (TLX-5 [8]),Survivors (TLX-5 [13]),further results
O=C(NC1CCCCC1)c1ncn2c(=O)n(CCCl)nnc12,109,125,0,1,>277,0,–,Survivors (TLX-5 [1]): 0; Survivors (TLX-5 [4]): 0
CNC(=O)c1ncn2c(=O)n(CCCl)nnc12,>154,–,–,0,–,–,–,Survivors (TLX-5 [9]): 0; Survivors (TLX-5 [10]): 0; Survivors (L1210 [11]): 0
CCSC(=O)c1ncn2c(=O)n(CCCl)nnc12,106,104,0,0,108,0,0,T/C (TLX-5 [12]): 125%; Survivors (TLX-5 [14]): 0; T/C (TLX-5 [15]): 119%
O=C(NCCCl)c1ncn2c(=O)n(CCCl)nnc12,142,>361,0,0,–,3,–,T/C (L1210 [16]): 121%; Survivors (L1210 [17]): 0; T/C (L1210 [18]): 227%; Survivors (TLX-5 [9]): 0; T/C (L1210 [19]): 183%; Survivors (L1210 [20]): 0; Survivors (L1210 [21]): 0; T/C (TLX-5 [22]): 103%
CC(C)(C)NC(=O)c1ncn2c(=O)n(CCCl)nnc12,–,–,–,–,–,–,–,Survivors (L1210 [23]): 0; T/C (L1210 [24]): 307%; Survivors (L1210 [25]): 0; Survivors (L1210 [26]): 0; T/C (L1210 [27]): 149%; T/C (L1210 [28]): 132%
CN(C)C(=O)c1ncn2c(=O)n(CCCl)nnc12,–,–,0,–,–,–,0,Survivors (L1210 [29]): 0; Survivors (L1210 [11]): 0
O=C(N[N+](=O)[O-])c1ncn2c(=O)n(CCCl)nnc12,109,101,0,0,118,0,2,Survivors (TLX-5 [4]): 0; T/C (TLX-5 [15]): >354%
